# SUMO1 PPI mod: alters human SUMO1 binding to SIM partners | actives 0.33% (n = 360,000) | SUMO1 binding to a labelled peptide, TR-FRET, 1 h | inhibition, % at 20 µM | AID 602429 | P63165; in the data active = inhibition above about 37%
# DNMT1 inh: inhibitors of human DNMT1; P26358; actives 0.83% (n = 360,000); AID 588458; inhibition (reported as % activation of signal), % at 10 µM; DNMT1 molecular beacon, Hinp1I cleavage, fluorescence; in the data active = inhibition above about 50%
# LMPTP block: LMPTP (human) inhibition; inhibition, % at 20 µM; P24666; recombinant LMPTP-A, OMFP fluorogenic substrate, fluorescence intensity; actives 0.22% (n = 360,000);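 active = compounds that cut the enzyme signal by at least half of the control window in the single-dose screen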;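 also: plate controls were DMSO wells with enzyme plus substrate for no effect and substrate without enzyme for full effect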
# Target sequence (P24666 whole entry, looked up): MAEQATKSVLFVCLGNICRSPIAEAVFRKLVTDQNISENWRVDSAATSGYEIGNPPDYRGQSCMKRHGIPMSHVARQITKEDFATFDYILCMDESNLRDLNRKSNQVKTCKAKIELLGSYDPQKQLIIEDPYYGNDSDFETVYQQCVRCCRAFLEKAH
#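 material = LMPTP-A | quantity = 0.625 nM enzyme | reagent = OMFP substrate, 400 µM final | buffer or medium = Bis-Tris pH 6.0, DTT, detergent | detection = endpoint fluorescence intensity from OMFP dephosphorylation | dosing = single 20 µM dose | read-out basis = % inhibition relative to no-enzyme and uninhibited control wells | control set = no-enzyme and uninhibited controls | timing = 50 min at room temperature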
# NadD inh: inhibitors of Staphylococcus aureus NadD. AID 602399. purified NadD enzyme, colorimetric absorbance read-out. inhibition, % at 20 µM. actives 0.78% (n = 360,000); in the data active = inhibition above about 26%
# Scp1 inh: inhibitors of human Scp-1 phosphatase | Q9GZU7 | Recombinant Scp1, phosphopeptide, malachite green phosphate absorbance | inhibition, % at 20 µM | actives 0.88% (n = 340,000) | AID 493091;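 active = inhibition above about 50% at 20 µM, limit read from the data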;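 also: plate controls were DMSO wells with enzyme for no effect and wells lacking enzyme for full effect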
#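 Test system: SCP-1 catalytic domain; Buffer or medium: Acidic Tris acetate buffer with magnesium and detergent; Also added: Phosphorylated 17-residue peptide substrate; Compound: single 20 µM dose, 1% DMSO; Schedule: enzyme reaction 45 min at room temperature, colour 5 min, stabilisation 30 min; Signal: Phosphate-binding colour reagent, absorbance read at 630 nm.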
# STEP inh: blocks human striatal-enriched tyrosine phosphatase; recombinant STEP, OMFP fluorogenic substrate, fluorescence; inhibition, % at 20 µM; P54829; actives 0.25% (n = 360,000);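 active = inhibition at 20 µM, scaled per plate between control wells, above about 37%, limit read from the data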;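 also: 0% = DMSO with enzyme and substrate and 100% = substrate only without enzyme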
# Target sequence (P54829 whole entry, looked up): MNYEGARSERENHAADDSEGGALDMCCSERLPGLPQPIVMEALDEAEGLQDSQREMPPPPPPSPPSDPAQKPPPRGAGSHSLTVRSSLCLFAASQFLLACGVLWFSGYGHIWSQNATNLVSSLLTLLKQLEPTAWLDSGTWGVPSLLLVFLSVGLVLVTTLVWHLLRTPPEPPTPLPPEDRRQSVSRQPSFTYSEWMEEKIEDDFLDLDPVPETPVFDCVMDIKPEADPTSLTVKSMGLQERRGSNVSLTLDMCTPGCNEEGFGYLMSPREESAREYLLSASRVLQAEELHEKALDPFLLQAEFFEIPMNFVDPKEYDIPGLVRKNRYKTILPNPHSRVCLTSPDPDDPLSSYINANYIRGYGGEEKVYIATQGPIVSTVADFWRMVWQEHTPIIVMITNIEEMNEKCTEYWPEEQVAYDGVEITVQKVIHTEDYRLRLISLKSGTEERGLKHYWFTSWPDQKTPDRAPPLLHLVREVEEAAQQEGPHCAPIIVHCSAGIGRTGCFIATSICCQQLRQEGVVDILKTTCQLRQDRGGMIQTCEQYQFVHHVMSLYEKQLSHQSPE
#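 Measure: Control-normalized % inhibition with plate pattern correction | Test system: STEP phosphatase, cell-free reaction | Medium: pH 6.0 Bis-Tris with DTT and Tween 20 | Technique: Fluorescence, 480/540 nm | Times: Reaction 20 min, ambient temperature | Doses: Single compound dose of 20 µM, 1% DMSO final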
# NadD conf: NadD (S. aureus) inhibition, single concentration confirmation; shares compounds with NadD inh; purified S. aureus NadD, colorimetric enzyme assay; inhibition, % at 20 µM; actives 13% (n = 2,000); in the data active = inhibition mostly above about 42%, no sharp cut-off; inactive = mostly below about 42%
# * marks the source's active call; other numbers are inactive results; · = no result shown. Rows were chosen to be rich in hits. Some 2.4% of all compounds tested hit in one or more screens of this group.
SMILES,SUMO1 PPI mod,DNMT1 inh,LMPTP block,NadD inh,Scp1 inh,STEP inh,NadD conf
COc1ccc(C)cc1S(=O)(=O)NC(C)C(=O)Nc1ccc2c(c1)OCO2 (stereo unspecified),-1.6,-8.7,1.1,4.4,-5.5,11.0,·
Cc1ccc(C)c(N(CC(=O)NC2CCCCC2)C(=O)c2csnn2)c1,-0.4,0.8,-0.2,3.0,-6.4,2.4,·
COc1ccccc1/C=C/C=N/n1c(-c2cc(-c3ccccc3)n[nH]2)n[nH]c1=S,3.5,-20.5,2.7,35.7*,-3.3,0.4,33.2
COc1cccc(-c2ccc(NC(=O)C3CCCN(Cc4cnc(C)s4)C3)cc2)c1 (stereo unspecified),-1.5,-6.3,1.4,-4.1,-5.5,1.4,·
O=[N+]([O-])c1cc(-c2ccc(/C=N/n3cnnc3)o2)ccc1Cl,-36.7,-0.3,3.8,0.9,17.5,8.1,·
CCN(CC)S(=O)(=O)c1cccc(C(=O)NCC2CCCO2)c1 (stereo unspecified),-2.8,0.7,-0.9,-0.9,-5.2,0.6,·
O=C(O)Cn1nc2c3c(cccc3c1=O)-c1ccccc1-2,-14.2,2.5,-1.9,1.2,-0.3,1.4,·
CC(C)NC(=O)C(=O)NCCCN1CCOCC1,2.9,-5.8,-0.6,0.1,-3.1,-3.7,·
Cc1ccccc1C(=O)NNC(=O)CSc1nc(-c2ccccc2)cc(=O)[nH]1,20.7,0.7,-0.6,-1.1,-5.3,-1.0,·
O=C(/C=C/c1ccco1)Nc1ccc(N2CCCC2)cc1,3.3,40.7,47.0,36.5*,-4.6,2.2,5.2
O=C(Nc1nccs1)c1cccc(N2C(=O)c3cccc4c([N+](=O)[O-])ccc(c34)C2=O)c1,-14.1,78.1*,-2.9,37.5*,-1.6,-1.6,10.2
CSc1ncccc1C(=O)N1CCCC(CCC(=O)NCc2ccc(F)c(F)c2)C1 (stereo unspecified),-2.7,4.8,-0.7,-4.6,-2.7,0.2,·
COc1ccccc1NC(=O)Cn1c(C)nc2c(sc(=S)n2Cc2ccco2)c1=O,1.1,-6.3,3.7,8.9,-3.8,0.7,·
Cc1cccc(C)c1NC(=O)CS(=O)CC(=O)NCC1OCCc2ccccc21 (stereo unspecified),0.2,9.7,0.2,-0.2,2.6,-1.5,·
CNc1cc(C(F)(F)F)nc(-c2ccccn2)n1,4.1,0.9,-0.2,3.2,-1.8,-1.1,·
S=c1[nH]nc(-c2cc(-c3ccccc3)n[nH]2)n1/N=C/C(Br)=C/c1ccccc1,21.5,34.5,-0.3,61.8*,-5.1,-2.8,3.4
CCC(Sc1nc2ccsc2c(=O)n1Cc1ccc(C(=O)O)cc1)C(=O)Nc1cc(Cl)ccc1C (stereo unspecified),10.6,2.6,-0.3,18.7,·,23.4,·
Cc1ccc(Cl)cc1N1CCN(C(=O)Cc2csc(Nc3nc(=S)[nH]c4ccccc34)n2)CC1,9.2,23.0,-1.4,63.0*,3.6,2.4,6.3
COC(=O)CSc1nc(SC)nc2c1sc1nc(-c3ccco3)c3c(c12)CC(C)(C)OC3,2.6,-1.7,1.6,-3.4,2.5,-0.8,·
Cc1ccc(C)n1NC(=O)c1ccc(Cl)cc1Cl,2.7,-1.5,1.1,33.7*,0.8,-0.9,26.6
COC(=O)CCCC1=CC2=CC(=O)C(C)(OC(=O)CCc3ccccc3)C(=O)C2=CO1 (stereo unspecified),23.9,-9.8,0.2,41.4*,-3.6,-0.7,72.2*
Cc1ccc(-c2csc(N3CCN(c4cc5c(cc4Cl)nc(-c4ccncc4)n5CCN4CCCCC4)CC3)n2)cc1,8.2,20.9,4.1,31.1*,11.9,3.2,20.1
CCN1C(=O)[C@H]2[C@@H](c3ccc(-c4cc(C(C)=O)cs4)cc3)N3CCC[C@@]3(C(=O)OC)[C@H]2C1=O,-29.6,-3.1,1.1,4.3,-0.5,-1.4,·
COCCn1c(SCc2nc3scc(-c4ccc(Cl)cc4)c3c(=O)[nH]2)nnc1-c1cccc(C)c1,1.4,-2.9,3.9,32.5*,4.0,-1.1,26.2
Oc1c(I)cc(I)c2cccnc12,-4.1,-0.6,9.3,45.6*,-6.2,0.2,6.2
SMILES,SUMO1 PPI mod,DNMT1 inh,LMPTP block,NadD inh,Scp1 inh,STEP inh,NadD conf
N#C/C(=C/N1CCOCC1)c1ccccc1,0.1,0.1,-1.5,0.1,-4.8,-0.8,·
N#C/C(=C/c1ccc(-c2cccc([N+](=O)[O-])c2)o1)C(=O)Nc1nc(-c2cccs2)cs1,-12.8,30.5,2.5,45.6*,-1.0,-1.4,-9.3
O=C(CN(c1ccc(F)cc1)S(=O)(=O)c1ccccc1)NCCSC1CCCCC1,7.7,-6.3,2.9,-8.6,-13.1,-1.3,·
O=C(CN1CCc2ccccc21)Nc1ccc2c(c1)OCO2,-18.8,-16.0,1.4,56.4*,-1.8,1.8,7.6
Cc1cc(NS(=O)(=O)c2ccc(NC(=O)c3cc4c(=O)n5ccccc5nc4s3)cc2)nc(C)n1,5.2,11.1,7.8,31.4*,14.9,-0.5,46.0
Cc1ccc(Oc2ccc3c(c2)C(=O)N(c2ccc(S(=O)(=O)Nc4nccs4)cc2)C3=O)cc1,-13.4,1.7,2.6,44.4*,0.2,2.6,46.4
NC(=O)[C@H]1CC2(CC(c3cccc(NC(=O)CC(c4ccccc4)c4ccccc4)c3)=NO2)CN1C(=O)c1ccccc1C(=O)c1ccccc1 (stereo partly specified),7.2,-34.6,2.5,44.1*,-3.6,-0.8,30.1
Cc1c(Cl)cccc1Nc1n[nH]c(=S)s1,5.9,0.8,1.8,32.4*,2.2,1.0,30.6
Cc1ccc2cc3cc(C(=O)N(CC(=O)NC4CCCC4)c4cccc(C)c4C)sc3nc2c1,-9.4,-16.8,4.5,33.8*,20.5,2.0,11.3
COc1ccc(NC(=O)c2c[nH]n3c(=O)cc(C4CCN(C(=O)OC(C)(C)C)CC4)nc23)cc1Cl,11.9,-23.5,5.2,29.0*,12.8,-0.3,20.4
O=C(Nc1c2c(nn1-c1ccc(F)cc1)CSC2)c1ccc(S(=O)(=O)N2CCOCC2)cc1,3.7,-6.2,-0.9,41.8*,-6.5,5.1,34.0
Oc1ccc(C[C@@H](CN2CCCC2CN2C(=S)NC[C@@H]2Cc2ccccc2)N2C[C@H](Cc3ccccc3)N(CC3CCCCCC3)C2=S)cc1 (stereo partly specified),3.8,·,3.7,45.5*,·,·,-4.3
CCOc1ccccc1NC(=O)c1nc(-c2ccccc2)oc1C,-0.1,1.2,4.2,4.3,-11.5,1.2,·
CCOc1ccccc1Nc1nc(-c2sc(NC(=O)c3ccco3)nc2C)cs1,7.2,-27.0,4.3,30.9*,0.8,0.7,24.1
CCOC(=O)c1c(NC(=O)CSc2nnc(-c3c[nH]c4ccccc34)n2CCOC)sc2c1CCCC2,6.0,-18.9,3.4,33.6*,16.8,-3.1,37.2
